# In the library only some 12% were active in any assay of this set; here they are far more common.
# ROMK primary: modulates human ROMK potassium channel activity; B-score at 10 µM; P48048; Tet-inducible ROMK, thallium flux fluorescence; actives lie on both sides; AID 1918; actives 2% (n = 130,000);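 active = signal ratio slope over the read window, or its plate-corrected B-score, at least 3 SD from the plate mean, either direction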;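 also: B-score of the F/F0 ratio slope over 7 to 12 s after thallium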
# Diaphorase act: counter-screen for diaphorase-based assays: diaphorase activators and chemical reducers | actives 0.005% (n = 190,000) | Diaphorase/resazurin coupled assay, resorufin fluorescence, 16 min; stronger effect = higher value; 1 = vehicle wells, 0 = NADH-free wells | activation factor at 20 µM;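 active = diaphorase activity raised at least twofold by the compound at 20 µM; inactive = activation factor below 2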
#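 Material: Purified diaphorase enzyme from Clostridium kluyveri | Buffer or medium: 50 mM HEPES pH 7.4 with 4.542 mM MgCl2, 0.005% Tween 20 | Times: 16 min enzyme reaction, ambient temperature | Signal: Red resorufin fluorescence at 544/590 nm excitation/emission | Measure: Increased resorufin signal from activators or reducing compounds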
# WT yeast gro inh: growth inhibition of WT yeast, mitochondrial fusion screen. mitochondrial fusion phenotypic screen, WT strain. inhibition, % at 10 µM. actives 2.1% (n = 190,000); in the data active = inhibition above about 58%; tested in S. cerevisiae
# L major viab: inhibitors of Leishmania major promastigote growth; Leishmania major promastigotes, resazurin fluorescence viability; inhibition, % at 10 µM; actives 9% (n = 200,000); in the data active = inhibition above about 50%;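 also: promastigotes grown with compound for 44 hours at 28 °C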
# Cl transport mod: modulates chloride dependent transport by human KCC2. Q9H2X9. B-score of Tl+ flux slope (higher = more flux/activation; lower = inhibition) at 10 µM. actives 2.2% (n = 190,000). KCC2 cells, thallium flux FluoZin-2 fluorescence;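 active = thallium flux slope and its plate-corrected score both differing from the plate sample mean at a set confidence after two filtering rounds, in either direction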;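 also: slope of fluorescence scaled to starting intensity during 10 to 20 s after thallium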
# Target sequence (Q9H2X9 whole entry, looked up): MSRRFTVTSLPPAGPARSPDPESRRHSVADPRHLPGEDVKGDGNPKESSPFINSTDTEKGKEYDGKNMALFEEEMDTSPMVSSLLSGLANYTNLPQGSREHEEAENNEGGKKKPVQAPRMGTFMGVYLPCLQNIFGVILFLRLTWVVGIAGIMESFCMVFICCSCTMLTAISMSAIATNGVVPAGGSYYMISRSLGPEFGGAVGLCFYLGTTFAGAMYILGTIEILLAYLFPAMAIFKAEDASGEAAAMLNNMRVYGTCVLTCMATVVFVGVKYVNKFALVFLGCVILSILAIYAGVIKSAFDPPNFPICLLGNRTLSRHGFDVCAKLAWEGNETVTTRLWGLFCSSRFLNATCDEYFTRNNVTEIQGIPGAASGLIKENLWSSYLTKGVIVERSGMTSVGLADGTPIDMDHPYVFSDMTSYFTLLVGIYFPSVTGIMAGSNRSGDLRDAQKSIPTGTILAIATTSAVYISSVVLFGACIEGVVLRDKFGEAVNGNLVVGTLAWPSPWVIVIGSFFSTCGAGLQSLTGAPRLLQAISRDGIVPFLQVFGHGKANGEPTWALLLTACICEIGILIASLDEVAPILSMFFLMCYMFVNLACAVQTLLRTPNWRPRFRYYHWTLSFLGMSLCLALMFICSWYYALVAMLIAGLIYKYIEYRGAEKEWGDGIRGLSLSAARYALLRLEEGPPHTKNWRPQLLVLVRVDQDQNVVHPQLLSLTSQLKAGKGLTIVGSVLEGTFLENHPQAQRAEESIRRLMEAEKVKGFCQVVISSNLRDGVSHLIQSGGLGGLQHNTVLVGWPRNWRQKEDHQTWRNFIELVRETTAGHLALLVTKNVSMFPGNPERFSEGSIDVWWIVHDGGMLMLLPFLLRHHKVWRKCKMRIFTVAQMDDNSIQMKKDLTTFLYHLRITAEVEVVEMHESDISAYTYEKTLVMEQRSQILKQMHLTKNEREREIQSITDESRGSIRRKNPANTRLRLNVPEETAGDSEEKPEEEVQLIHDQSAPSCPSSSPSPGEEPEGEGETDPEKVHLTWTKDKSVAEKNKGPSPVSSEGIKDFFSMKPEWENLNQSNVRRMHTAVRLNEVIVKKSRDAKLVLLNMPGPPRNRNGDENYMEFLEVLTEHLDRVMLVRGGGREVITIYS
# Diaph inh CS: inhibits diaphorase or chemically oxidizes, flagging diaphorase assay artifacts; inhibition, % at 20 µM; actives 0.69% (n = 190,000); diaphorase resazurin-to-resorufin fluorescence, NADH, 16 min; bacterial (C. kluyveri) enzyme, not human;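 active = primary screen inhibition at 20 µM above a set limit, cut at about 50% in these data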;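 also: plate controls were DMSO with full reaction for no effect and wells lacking NADH for full effect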
#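 Assay system – diaphorase enzyme from Clostridium kluyveri · Amount – diaphorase 0.14 U/mL (working solution) · Times – reaction incubation of 16 min at room temperature · Controls – No-NADH positive control and DMSO neutral control · Signal – resorufin fluorescence 544/590 nm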
# The depositor's hits bear a star; x = no result given.
SMILES,ROMK primary,Diaphorase act,WT yeast gro inh,L major viab,Cl transport mod,Diaph inh CS
CCOC(=O)c1sc(/N=C/c2c(C)[nH]n(-c3ccccc3)c2=O)c(C#N)c1C,-0.983,1,77.3*,-2.8,1.89,4.1
CCOc1ccc(C(OC(=O)c2ccco2)C(=O)NCc2ccc(C)cc2)cc1 (stereo not given),x,0.8,6.6,3.0,-1.02,23.1
CCN(CC)S(=O)(=O)c1ccc(N2CCOCC2)c(NS(=O)(=O)c2ccc(C(C)C)cc2)c1,0.518,1,9.3,41.6,0.847,4.8
CCn1nnnc1SCC(=O)Nc1ccc(OC)cc1,0.00211,0.9,-3.6,0.8,-0.589,9.8
COc1ccccc1C(=O)N/C(=C\c1ccc(Br)cc1)C(=O)NCCC(=O)O,0.00596,0.8,-21.3,-9.7,-1.44,22.6
CC1=CC(C)(C)NC(=S)N1c1ccc(C)c(C)c1,-0.0986,0.9,16.2,10.1,0.338,5.1
Cc1nc(NC(=S)NC(=O)c2ccccc2)sc1C(=O)N(C)C,0.631,0.8,37.7,-3.8,0.355,23.1
CCN1CCN(CCCCSc2ccccc2)CC1,x,0.8,-18.5,77.8*,-1.32,20.7
COCCN(CCOC)S(=O)(=O)c1ccc(C(=O)Nc2nc(-c3ccncc3)cs2)cc1,x,0.9,3.8,85.3*,0.265,11.5
COCCCN1C(=O)c2[nH]nc(-c3cc(C)cc(C)c3O)c2C1c1ccc(O)c(OC)c1 (stereo not given),-0.642,0.7,-3.8,8.9,x,26.1
COCC[N+]1(C)CCCCC1,x,0.9,-5.3,-5.8,x,12.2
Cc1ccccc1OCc1csc(N)n1,0.153,1.2,11.1,-2.8,0.334,-20.4
COc1ccc(-n2c(C)cc(/C=C3\C(=O)NN(c4ccccc4)C3=O)c2C)cc1,0.222,0.8,-3.7,-1.3,0.271,16.5
CN1CCN(CC(C)(C)NS(=O)(=O)c2ccc(Cl)cc2)CC1,0.262,0.9,-1.6,94.3*,-0.159,14.7
Cc1ccc(S(=O)(=O)NCc2ccc(C(=O)NCCN(Cc3ccccc3)C(C)C)cc2)cc1,-0.479,1,-18.6,67.4*,0.189,-0.1
CCn1c(=O)c(=O)[nH]c2cc(C(=O)NCC3CCCCC3)ccc21,x,0.9,6.9,68.5*,0.0386,10.6
COc1ccc2[nH]c3c(=O)n(Cc4ccncc4)cnc3c2c1,x,x,x,x,0.509,x
COc1ccc(Cl)cc1N(CC(=O)N(C)C)S(=O)(=O)c1ccc(C)c([N+](=O)[O-])c1,0.578,0.9,7.6,9.8,-0.155,5.5
CC(=O)N1N=C(c2ccc(C)cc2)OC1c1ccc(C(C)C)cc1 (stereo not given),x,0.7,68.6*,-9.2,x,26.4
COc1cccc(OC)c1OCCCN1CCOCC1,-0.601,0.5,21.0,2.0,0.427,53.0*
CCC(CC)C(=O)Nc1cccc(C(=O)Nc2ccc(S(N)(=O)=O)cc2)c1,0.34,0.9,-13.3,3.1,x,5.5
Cc1ccc(C(=O)C(OC(=O)c2cnccn2)c2ccccc2)cc1 (stereo not given),0.225,0.8,-24.1,-6.6,0.799,16.2
CCN1CCN(CCCN(Cc2ccco2)C(=S)Nc2ccc(Cl)cc2)CC1,0.745,1,2.6,15.4,1.18,-0.4
Cc1csc2ncc(C(=O)N3CCc4ccccc43)c(=O)n12,x,x,x,-5.8,-2.85*,x
CC(=O)Nc1ccc(C(=O)OCC(=O)NC2CCCCCCC2)cc1,x,0.9,-7.8,-6.2,-0.0756,5.3
SMILES,ROMK primary,Diaphorase act,WT yeast gro inh,L major viab,Cl transport mod,Diaph inh CS
CCN(CC)S(=O)(=O)c1ccc(N2CCOCC2)c(NC(=O)CC23CC4CC(CC(Br)(C4)C2)C3)c1,-2.68,0.8,-4.3,50.8*,0.25,15.9
CC(C)(CNC(=O)c1ccc([N+](=O)[O-])c(Cl)c1)CNC(=O)c1ccc([N+](=O)[O-])c(Cl)c1,x,0.8,48.0,88.3*,-0.904,19.0
COC(=O)c1ccc(NC(=O)C(=O)N2CCN(C(=S)Nc3cccc(OC)c3)CC2)cc1,0.727,0.9,7.9,71.6*,0.0478,12.6
O=C(O)c1cccc(CSc2ncn[nH]2)c1,x,x,x,x,0.559,x
CSc1cccc(CN2CCN(Cc3ccccc3)C(CCO)C2)c1 (stereo not given),-0.0432,1.1,-12.1,83.8*,0.554,-9.5
CC1CCc2nc(NC(=O)Nc3ccc4c(c3)OCO4)sc2C1 (stereo not given),x,0.9,7.1,-4.6,0.66,13.7
CCOC(=O)C(C)/C(C)=N\Nc1ccc([N+](=O)[O-])cc1[N+](=O)[O-] (stereo not given),x,0.8,-10.3,1.6,-1.3,21.0
O=[N+]([O-])c1c(NCCO)cc(N2CCC3(CC2)OCCO3)c2nonc12,0.0708,0.4,-23.9,11.2,-0.239,55.4*
